Experimental data reported in PMC5335871 (Bioorganic & medicinal chemistry letters, 2016).

What was measured:
GPR35 [1] = target: T1, GPR35 (Homo sapiens, UniProt Q9HC97); assay type: cell-based; details: 10 μM Zaprinast as agonist
Summary of the method: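 Antagonism measured against a 10 μM Zaprinast agonist challenge in U2OS cells permanently expressing HA-GPR35a and βarr2-GFP. Concentration-effect curves for agonist-mediated receptor activation were analysed by nonlinear regression and fitted to sigmoidal dose-response curves to obtain IC50.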

GPR35 [2] = target: T1, GPR35; details: read-out: IC50, antagonism at GPR35; previously identified screening hits; cited from earlier work

T1 sequence (Q9HC97 whole entry): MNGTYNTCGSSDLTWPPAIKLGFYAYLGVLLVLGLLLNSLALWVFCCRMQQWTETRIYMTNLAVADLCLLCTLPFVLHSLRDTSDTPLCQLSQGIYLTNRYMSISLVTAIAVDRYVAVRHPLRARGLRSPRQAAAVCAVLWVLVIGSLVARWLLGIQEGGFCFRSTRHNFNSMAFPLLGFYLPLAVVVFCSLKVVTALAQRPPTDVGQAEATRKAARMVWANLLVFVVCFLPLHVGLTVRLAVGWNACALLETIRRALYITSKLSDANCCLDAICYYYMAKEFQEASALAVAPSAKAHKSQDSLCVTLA

Row | Structure (SMILES) | activity as GPR35 antagonist (in words) (GPR35 [1]) | IC50 (GPR35 [2])
1 | O=C(Nc1ccc2nc(SCc3ccc(Cl)cc3)sc2c1)c1ccccc1C(=O)N1CCCCC1 [Compound 2] | devoid of activity | –
2 | O=C(Nc1ccc2nc(SCc3ccc(Cl)cc3)sc2c1)c1ccccc1C(=O)N1CCCC1 [Compound 3] | devoid of activity | –
3 | O=C(Nc1ccc2nc(SCc3ccncc3)sc2c1)c1ccccc1C(=O)N1CCOCC1 [Compound 9] | inactive | –
4 | CNC(=S)NN=Cc1c(C(=O)OC)cnn1-c1ccc(F)cc1F [Compound 13] | – | 160 nM
